{"data": "Results of several laboratories", "organism": "Escherichia coli", "effect on": "microbial growth", "note": "Each line is one published result; the experiments were not run side by side."}
{"SMILES": "O=C(Cc1ccc(O)c(O)c1)NCCCCCCCC[P+](c1ccccc1)(c1ccccc1)c1ccccc1.[Br-]", "assay": "broth dilution", "test system": "ATCC25922", "setting": "18 h", "MIC": "> 32 µg/mL"}
{"SMILES": "Cc1ccc(C)n1-c1ccc(-c2nnc(-c3ccc(N(C)C)cc3)[nH]2)cc1", "assay": "broth dilution", "test system": "ATCC10536", "setting": "18 h", "MIC": "250 µg/mL"}
{"SMILES": "CO[C@@H](C(N)=O)[C@H](NC(=O)c1ccc(NC(=O)c2ccc(C#N)cc2)cc1)C(=O)Nc1ccc(C(=O)Nc2ccc(C(=O)Nc3ccc(C(=O)O)cc3)c(O)c2OC(C)C)cc1", "test system": "DSM1116", "MIC": "< 0.03 µg/mL"}
{"SMILES": "N=C(N)c1ccc(OCCCCCOc2ccc(C(=N)N)cc2)cc1", "assay": "broth dilution", "test system": "W3110", "MIC": "> 200 µg/mL"}
{"SMILES": "CSc1ccc(/C=C/c2cc(/C=C3\\Sc4ccccc4N3CCCN3CCCC3)c3ccccc3[n+]2C)cc1.[I-]", "assay": "broth dilution", "test system": "ATCC25922", "MIC": "16 µg/mL"}
{"SMILES": "Cc1cc(C(=O)Nc2ccc(C(=O)N[C@@H](CC(N)=O)C(=O)Nc3ccc(C(=O)Nc4ccc(C(=O)Nc5ccc(C(=O)O)cc5)c(O)c4OC(C)C)cc3)cc2)ccc1C#N", "test system": "DSM1116", "MIC": "0.5 µg/mL"}
{"SMILES": "Cc1ccc2nc(-c3ccc(Cl)cc3Cl)[nH]c2c1", "assay": "broth dilution", "test system": "ATCC25922", "MIC": "64 µg/mL"}
{"SMILES": "CCCCCCC/C=C/C(=O)N1C(=O)/C(=C(/C)O)C(=O)C1CCCCN (stereo not drawn)", "test system": "K12, K12", "MIC": "> 200 µg/mL"}
{"SMILES": "CC(C)Oc1c(NC(=O)c2ccc(NC(=O)[C@H](CC(N)=O)NC(=O)c3ccc(NC(=O)Cc4ccc(C#N)cc4)cc3)cc2)ccc(C(=O)Nc2ccc(C(=O)O)cc2)c1O", "test system": "DSM1116", "MIC": "1 µg/mL"}
{"SMILES": "N=C(N)c1ccc(OCc2cc(COc3ccc(C(=N)N)cc3)cc(-c3ccccc3)c2)cc1", "test system": "BW25113", "MIC": "≥ 100 µg/mL"}
{"SMILES": "COc1ccc(NCc2ccc(Oc3ccccn3)cc2)cc1", "MIC": "> 25 µg/mL"}
{"SMILES": "COc1c(C)c(OS(=O)(=O)c2ccc3ccccc3c2)c(C)c(OS(=O)(=O)c2ccc3ccccc3c2)c1C(=O)/C=C/c1ccccc1", "assay": "broth dilution", "test system": "ATCC25922", "MIC": "5000 µg/mL"}
{"SMILES": "Cc1c(CN(C)C(=O)/C=C/c2cnc3c(c2)CC(NC(=O)OC(C)(C)C)C(=O)N3)oc2ccccc12 (stereo not drawn)", "assay": "broth dilution", "test system": "BAA2340", "setting": "clinical isolate", "MIC": "> 32 µg/mL"}
{"SMILES": "Cc1ccc(C)n1-c1ccc(-c2nnc(S)s2)cc1", "assay": "broth dilution", "test system": "ATCC10536", "setting": "18 h", "MIC": "2 µg/mL"}
{"SMILES": "Cc1ccc2nc(-c3ccco3)n(Cc3ccccc3)c2c1", "assay": "broth dilution", "test system": "ATCC25922", "MIC": "128 µg/mL"}
{"SMILES": "CCCCCCC#Cc1cncc(-c2nnc(SCc3ccc(Cl)cc3)n2C2CC2)c1", "MIC": "≥ 20 µg/mL"}
{"SMILES": "Cc1ccc2nc(-c3ccc(N(C)C)cc3)[nH]c2c1", "assay": "broth dilution", "test system": "ATCC25922", "MIC": "64 µg/mL"}
{"SMILES": "N=C(N)c1ccccc1OCc1ccccc1COc1ccccc1C(=N)N", "assay": "broth dilution", "test system": "BW25113", "MIC": "> 200 µg/mL"}
{"SMILES": "C[C@@H](O)[C@H]1C(=O)N2C(C(=O)O)=C(S[C@@H]3CN[C@H](C(=O)N(C)C)C3)[C@H](C)[C@H]12", "assay": "broth dilution", "test system": "KCTC1682", "setting": "16 h", "MIC": "0.5 µM"}
{"SMILES": "CC1(C)S[C@@H]2[C@H](NC(=O)[C@H](N)c3ccccc3)C(=O)N2[C@H]1C(=O)O", "assay": "broth dilution", "test system": "ATCC25922", "MIC": "8 µg/mL"}
{"SMILES": "O=C(CCCCCCCCCC[P+](c1ccccc1)(c1ccccc1)c1ccccc1)Nc1cc(O)c(O)c(O)c1.[Br-]", "assay": "broth dilution", "test system": "ATCC25922", "setting": "18 h", "MIC": "> 32 µg/mL"}
{"SMILES": "CCCCCCC#Cc1cncc(-c2nnc(SCc3ccc([N+](=O)[O-])o3)n2C2CC2)c1", "MIC": "≥ 20 µg/mL"}
{"SMILES": "O=C(O)c1cn(C2CC2)c2cc(N3CCNCC3)c(F)cc2c1=O", "assay": "broth dilution", "setting": "24 h", "MIC": "4.72 µM"}
{"SMILES": "Cn1cc(NC(=O)C(CC(N)=O)NC(=O)c2ccc(NC(=O)c3ccc(C#N)cc3)cc2)cc1-c1nc2ccc(C(=O)Nc3ccc(C(=O)O)cc3)c(O)c2[nH]1 (stereo not drawn)", "test system": "DSM1116", "MIC": "> 64 µg/mL"}
{"SMILES": "NCCCNC1CCCCc2c1[nH]c1ccc(Br)cc21 (stereo not drawn)", "assay": "broth dilution", "test system": "ATCC25922", "MIC": "16 µg/mL"}
{"SMILES": "COc1cccc(-c2nc3ccccc3n2Cc2ccccc2)c1", "assay": "broth dilution", "test system": "ATCC25922", "MIC": "128 µg/mL"}
{"SMILES": "CCCCC(=O)N1C(=O)/C(=C(/C)O)C(=O)C1CC(C)C (stereo not drawn)", "test system": "K12, K12", "MIC": "> 200 µg/mL"}
{"SMILES": "CC(NCCCN)c1cc2cc(Br)ccc2[nH]1 (stereo not drawn)", "assay": "broth dilution", "test system": "ATCC25922", "MIC": "128 µg/mL"}
{"SMILES": "C[C@H](CCC(=O)NCCCNCCCCNCCCN)[C@H]1CC[C@H]2[C@@H]3[C@H](O)C[C@@H]4C[C@H](O)CC[C@]4(C)[C@H]3C[C@H](O)[C@]12C", "assay": "broth dilution", "test system": "MG1655", "setting": "20 h", "MIC": "> 256 µg/mL"}
{"SMILES": "CCCCCCC/C=C/C(=O)N1C(=O)/C(=C(/C)O)C(=O)C1CO (stereo not drawn)", "test system": "K12, K12", "MIC": "> 200 µg/mL"}
{"SMILES": "Cc1ccc2nc(-c3ccccc3O)[nH]c2c1", "assay": "broth dilution", "test system": "ATCC25922", "MIC": "128 µg/mL"}
{"SMILES": "CC1=NN(CNc2ccc(O)cc2)C(=O)C1=NNn1c(-c2ccccc2)nc2ccccc2c1=O", "assay": "broth dilution", "setting": "24 h", "MIC": "107 µM"}
{"SMILES": "C[C@@H](O)[C@H]1C(=O)N2C(C(=O)O)=C(S[C@@H]3CN[C@H](C(=O)N(C)C)C3)[C@H](C)[C@H]12", "assay": "broth dilution", "test system": "ATCC35218", "MIC": "≤ 0.125 µg/mL"}
{"SMILES": "CC(C)Oc1c(NC(=O)c2ccc(NC(=O)[C@H](CC(N)=O)NC(=O)c3ccc(C#Cc4ccc(C#N)cc4)cc3)cc2)ccc(C(=O)Nc2ccc(C(=O)O)cc2)c1O", "test system": "DSM1116", "MIC": "0.06 µg/mL"}
{"SMILES": "CNc1cccc2cc(C(=O)NCCc3cccc(C(=O)O)c3)c(=O)[nH]c12", "assay": "broth dilution", "test system": "ATCC25922", "MIC": "> 64 µg/mL"}
{"SMILES": "COc1c(C)c(OS(=O)(=O)c2ccc3ccccc3c2)c(C)c(O)c1C(=O)/C=C/c1ccccc1", "assay": "broth dilution", "test system": "ATCC25922", "MIC": "5000 µg/mL"}
{"SMILES": "COc1ccc(-c2nc3ccc(C)cc3[nH]2)cc1O", "assay": "broth dilution", "test system": "ATCC25922", "MIC": "64 µg/mL"}
{"SMILES": "N=C(N)c1ccc(OCCCCCCCCOc2ccc(C(=N)N)cc2)cc1", "assay": "broth dilution", "test system": "BW25113", "MIC": "> 25 µg/mL"}
{"SMILES": "Clc1ccc(-c2nc3ccccc3n2Cc2ccccc2)cc1Cl", "assay": "broth dilution", "test system": "ATCC25922", "MIC": "64 µg/mL"}
{"SMILES": "N=C(N)c1ccc(OCc2ccc(-c3ccccc3)cc2COc2ccc(C(=N)N)cc2)cc1", "test system": "BW25113", "MIC": "≥ 200 µg/mL"}
{"SMILES": "C=CCn1c(-c2ccc([N+](=O)[O-])cc2)nc2ccc(C)cc21", "assay": "broth dilution", "test system": "ATCC25922", "MIC": "64 µg/mL"}
{"SMILES": "CNC(C)C1CCC(N)C(OC2C(N)CC(N)C(OC3OCC(C)(O)C(NC)C3O)C2O)O1 (stereo not drawn)", "assay": "broth dilution", "test system": "K12, K12", "setting": "pH 7", "MIC": "0.25 µg/mL"}
{"SMILES": "Cc1cccc2nc(-c3ccc([N+](=O)[O-])o3)[nH]c12", "assay": "broth dilution", "test system": "ATTC25922", "MIC": "4 µg/mL"}
{"SMILES": "Brc1cccc(NCc2ccc(Oc3ccccn3)cc2)c1", "MIC": "> 50 µg/mL"}
{"SMILES": "N=C(N)c1ccc(OCCCCCCCCCCCOc2ccc(C(=N)N)cc2)cc1", "assay": "broth dilution", "test system": "BW25113", "MIC": "> 25 µg/mL"}
{"SMILES": "Cc1ccc(NCc2ccc(Oc3ccccn3)cc2)cc1", "MIC": "> 25 µg/mL"}
{"SMILES": "CC(C)Oc1c(NC(=O)c2ccc(NC(=O)[C@H](CC(N)=O)NC(=O)c3ccc(NC(=O)c4ccc(C#N)nc4)cc3)cc2)ccc(C(=O)Nc2ccc(C(=O)O)cc2)c1O", "test system": "DSM1116", "MIC": "≤ 0.03 µg/mL"}
{"SMILES": "N=C(N)c1ccc(OCc2cccc(COc3ccc(C(=N)N)cc3)c2)cc1", "assay": "broth dilution", "test system": "BW25113", "MIC": "> 200 µg/mL"}
{"SMILES": "Cc1cc(C#N)ccc1C(=O)Nc1ccc(C(=O)N[C@@H](CC(N)=O)C(=O)Nc2ccc(C(=O)Nc3ccc(C(=O)Nc4ccc(C(=O)O)cc4)c(O)c3OC(C)C)cc2)cc1", "test system": "DSM1116", "MIC": "0.5 µg/mL"}
{"SMILES": "N=C(N)c1cccc(OCc2cccc(COc3cccc(C(=N)N)c3)c2)c1", "assay": "broth dilution", "test system": "BW25113", "MIC": "> 200 µg/mL"}
{"SMILES": "COc1c(C)c(OC)c2c(c1C)OC(c1ccccc1)CC2=O (stereo not drawn)", "assay": "broth dilution", "test system": "ATCC25922", "MIC": "5000 µg/mL"}
{"SMILES": "Cc1ccc(C)n1-c1ccc(-c2nnco2)cc1", "assay": "broth dilution", "test system": "ATCC10536", "setting": "18 h", "MIC": "4 µg/mL"}
{"SMILES": "C/C(=C\\c1ccc(C#N)cc1)C(=O)Nc1ccc(C(=O)N[C@@H](CC(N)=O)C(=O)Nc2ccc(C(=O)Nc3ccc(C(=O)Nc4ccc(C(=O)O)cc4)c(O)c3OC(C)C)cc2)cc1", "test system": "DSM1116", "MIC": "0.125 µg/mL"}
{"SMILES": "COc1c(C)c(OC(=O)c2ccc(C)cc2)c(C)c(O)c1C(=O)/C=C/c1ccccc1", "assay": "broth dilution", "test system": "ATCC25922", "MIC": "5000 µg/mL"}
